Assays:
[1] = tested on: KB (nasopharyngeal carcinoma); assay: Cell growth inhibition assay; format: cell-based; conditions: Homo sapiens, 72 h, read-out: ED50 against KB
Method in brief: (§1)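 Trypsinized cells were seeded in 96-well plates, then exposed 72 h to test compound from DMSO-diluted stock. Cells were TCA-fixed, stained with 0.4% SRB for 10 min, and dye solubilized in trizma base; A515. ED50 is the concentration halving net protein increase, mean ± SEM of ≥2 independent determinations.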

[2] = tested on: SK-BR-3 (HER2 over-expressing breast cancer); assay: Cell growth inhibition assay; format: cell-based, human; conditions: for cancer cell line selectivity: fold more potent against SK-BR-3 compared with other cancer cell lines tested: SK-BR-3 versus six additional tested cancer cell lines; for ED50 against SK-BR-3: mean ED50+SEM, 2 or more independent tests, SRB, 72 h
Method in brief: as §1

[3] = tested on: MCF10A normal breast cell line; assay: MTT assay, MCF10A normal breast cell line; format: cell-based; conditions: 72 h, single experiment
Method in brief: (§2)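 184A1 and MCF10A were from ATCC. Cells were seeded at 5000/well in the recommended growth medium and incubated overnight. Test compound dissolved in DMSO was then added, followed by 72 h at 37 °C, 5% CO2. MTT reagent was added for 2 h, and formazan was read at OD 570. Data are mean and standard deviation of replicates from a single experiment.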

[4] = tested on: 184A1 normal breast cell line; assay: MTT assay, 184A1 normal breast cell line; format: cell-based; conditions: 72 h, single experiment
Method in brief: as §2

[5] = tested on: SK-BR-3 breast cancer cell line; assay: MTT assay, SK-BR-3; format: cell-based, human; conditions: 72 h, single experiment
A549 (human lung cancer) = assay: Cell growth inhibition assay; format: cell-based; conditions: A549, 72 h, read-out: ED50 against A549
Method in brief: as §1

[6] = tested on: MDA-MB-231 (estrogen receptor negative breast cancer); assay: Cell growth inhibition assay; format: cell-based; conditions: Homo sapiens, MDA-MB-231, 72 h, read-out: ED50 against MDA-MB-231
Method in brief: as §1

DU145 (prostate cancer) = assay: Cell growth inhibition assay; format: cell-based; conditions: Homo sapiens, DU-145, 72 h, read-out: ED50 against DU145

COc1cc(-c2cc3occ(C)c3c(=O)o2)cc(OC)c1OC [Compound 27, 3-Methyl-6-(3,4,5-trimethoxyphenyl)-4H-furo[3,2-c]pyran-4-one]
IC50 [1]: > 63.3 µM
cancer cell line selectivity: fold more potent against SK-BR-3 compared with other cancer cell lines tested [2]: 100- to 250 fold
ED50 against SK-BR-3 [2]: 0.44 ± 0.01 µM

CCOc1cccc(-c2cc3occ(C)c3c(=O)o2)c1 [Compound 12, 6-(3-Ethoxyphenyl)-3-methyl-4H-furo[3,2-c]pyran-4-one]
ED50 against SK-BR-3 [2]: 0.67 ± 0.03 µM

COc1cccc(-c2cc3occ(C)c3c(=O)o2)c1 [Compound 11, 6-(3-Methoxyphenyl)-3-methyl-4H-furo[3,2-c]pyran-4-one]
IC50 [1]: > 78.1 µM

Cc1cccc(-c2cc3occ(C)c3c(=O)o2)c1 [Compound 10, 3-Methyl-6-m-tolyl-4H-furo[3,2-c]pyran-4-one]
ED50 against SK-BR-3 [2]: 1.50 ± 0.04 µM

COc1cc(OC)cc(-c2cc3occ(C)c3c(=O)o2)c1 [Compound 25, 6-(3,5-Dimethoxyphenyl)-3-methyl-4H-furo[3,2-c]pyran-4-one]
interpolated ED50 against MCF10A [3]: > 35.0 µM
interpolated ED50 against 184A1 [4]: 16.8 µM
interpolated ED50 against SK-BR-3 [5]: 1.0 µM
IC50 [1]: > 69.9 µM
potency against SK-BR-3 relative to 1 ([2]; ED50 compared with neo-tanshinlactone (1)): approximately threefold
cancer cell line selectivity: fold more potent against SK-BR-3 compared with other cancer cell lines tested [2]: 100- to 250 fold
ED50 against SK-BR-3 [2]: 0.28 ± 0.01 µM

Cc1cccc2c1ccc1c3occ(C)c3c(=O)oc21 [Compound 1, Neo-tanshinlactone]
IC50 (A549 (human lung cancer)): 54.2 ± 3.4 µM
IC50 [6]: 37.9 ± 1.4 µM
IC50 [1]: > 37.9 µM
IC50 (DU145 (prostate cancer)): 58.3 ± 2 µM

Reference: article PMC2821697 (Bioorganic & medicinal chemistry, 2009)
